The nature of series [1]: Selectivity index, ratio of CC50 for Huh5-2 cells to EC50 for HCV genotype 1b infected in Huh5-2 cells. Further details: species or system Huh-5-2. In short, it runs like this: (§1)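 Selectivity index is the ratio of CC50 from the 3-day MTS/PMS proliferation assay to EC50 in the same cell line. For Huh 5-2 the EC50 is from the luciferase replicon assay; for MDBK it is from the MTS CPE assay.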

The nature of series [2]: Selectivity index, ratio of CC50 for MDBK cells to EC50 for BVDV NADL infected in MDBK cells. In short, it runs like this: as §1
Series [3] in a line: Cytotoxicity against human Huh5-2 cells assessed as growth inhibition after 3 days by MTS assay. It counts as cell-based, Huh-5-2. In short, it runs like this:
(§2)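 MDBK or Huh 5-2 cells were seeded at 5 × 10³/well in MEM-FCS, with serial compound dilutions added 24 h later. Cells proliferated 3 days at 37 °C, then metabolic activity was read by MTS/PMS. CC50 is the concentration inhibiting proliferation of exponentially growing cells by 50%, by linear interpolation.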

The nature of series [4]: (§3) Antiviral activity against BVDV NADL infected in MDBK cells assessed as inhibition of virus-induced cytopathic effect formation after 5 days by MTS assay. It counts as functional, cell-based, Bovine viral diarrhea virus 1-NADL. The note with it: Bovine viral diarrhea virus isolates and strains, 120 h. In short, it runs like this:
(§4)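 MDBK cells were seeded at 5 × 10³/well in MEM-FCS and held 24 h at 37 °C, 5% CO₂. Medium was replaced with 5-fold serial compound dilutions, then BVDV inoculum was added at MOI 2. CPE was read by MTS as OD at 490 nm. EC50 is the concentration giving 50% protection against virus-induced CPE, by linear interpolation.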

Series [5] in a line: Cytotoxicity against MDBK cells assessed as growth inhibition after 3 days by MTS assay. It counts as cell-based, Bos taurus. The following applies: cattle. In a few lines:
as §2
Background: Tetrazolium assays rely on reduction of a dye to a coloured formazan, in cell work by metabolically active cells.

For another series, the system named is Hepatitis C virus. The series is described as follows: Antiviral activity against HCV genotype 1b infected in Huh5-2 cells assessed as inhibition of viral replication after 4 days by luciferase reporter gene assay. The series is classed as functional, organism-based, Hepacivirus hominis, Huh-5-2. The following applies: Hepatitis C virus, genotype 1b, Huh-5-2, 96 h. In a few lines:
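Huh 5-2 cells carrying the HCV subgenomic luciferase replicon were seeded at 5 × 10³/well with compound and incubated 4 days at 37 °C. Medium was removed and luciferase activity quantified. EC50 is the minimum concentration reducing replicon-driven luciferase signal by 50%.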
(A reporter such as luciferase makes a cellular process visible.)

Series [6] relates to Bovine viral diarrhea virus 1-NADL. Kind of series: Selectivity ratio of EC50 for LZ37-resistant BVDV NADL to EC50 for AG110-resistant BVDV NADL. It counts as functional.
Series [7] has the same test system. Kind of series: Selectivity ratio of EC50 for BPIP-resistant BVDV NADL to EC50 for wild type BVDV NADL. It counts as functional.
Series [8] is described as follows: Antiviral activity against LZ37-resistant BVDV NADL assessed as inhibition of viral replication. It counts as functional, Bovine viral diarrhea virus 1-NADL. In short, it runs like this: (§5)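 MDBK cells were seeded at 5 × 10³/well in MEM-FCS and held 24 h at 37 °C in 5% CO₂. Medium was replaced with 5-fold serial compound dilutions, then BVDV NADL (drug-selected resistant variant) at MOI 2. CPE was read by the MTS method at OD 490 nm, and % CPE was calculated. EC50 is the concentration giving 50% protection from virus-induced CPE, by linear interpolation.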

A short description of series [9]: Selectivity ratio of EC50 for BVDV NADL infected in MDBK cells assessed as inhibition of progeny infectious viral particle production to EC50 for BVDV NADL infected in MDBK cells assessed as inhibition of viral RNA synthesis. It counts as functional, Bovine viral diarrhea virus 1-NADL.
Series [10] can be described thus: Antiviral activity against BVDV NADL infected in MDBK cells assessed as inhibition of progeny infectious viral particle production. It counts as functional, cell-based, Bovine viral diarrhea virus 1-NADL. The note with it: Bovine viral diarrhea virus isolates and strains.
For a further series, the system named is MDBK. Described as §3. It counts as functional, cell-based. The following applies: Bovine viral diarrhea virus 1-NADL. In a few lines:
as §4

Series [11] is described as follows: Antiviral activity against BPIP-resistant BVDV NADL assessed as inhibition of viral replication. It counts as functional, Bovine viral diarrhea virus 1-NADL. In short, it runs like this:
as §5

A short description of series [12]: Selectivity index, ratio of CC50 for MDBK cells to EC50 for BVDV NADL infected in MDBK cells assessed as inhibition of progeny infectious viral particle production.
The nature of series [13]: Antiviral activity against AG110-resistant BVDV NADL assessed as inhibition of viral replication. It counts as functional, Bovine viral diarrhea virus 1-NADL. In short, it runs like this: as §5
Series [14] in a line: Antiviral activity against BVDV NADL infected in MDBK cells assessed as inhibition of viral RNA synthesis by RT-qPCR analysis. It counts as functional, cell-based, Bovine viral diarrhea virus 1-NADL. The note with it: Bovine viral diarrhea virus isolates and strains. For orientation: Real-time PCR tracks product formation cycle by cycle.
The test system of series [15] is Bovine viral diarrhea virus 1-NADL. Kind of series: Selectivity ratio of EC50 for AG110-resistant BVDV NADL to EC50 for wild type BVDV NADL. The series is classed as functional.
Series [16] can be described thus: Selectivity index, ratio of CC50 for MDBK cells to EC50 for BVDV NADL infected in MDBK cells assessed as inhibition of viral RNA synthesis.
Series [17] deals with Bovine viral diarrhea virus 1-NADL. The series is described as follows: Selectivity ratio of EC50 for LZ37-resistant BVDV NADL to EC50 for wild type BVDV NADL. It counts as functional.

Values after ≈ are worked out from the molar mass of the structure shown.

The CC50 is the concentration that lowers cell viability or growth by half. As usually defined, the EC50 is the concentration that produces a half-maximal response. With `Fc1ccc(-c2nc3ccccn3c2-c2cccc(-c3ccncc3)c2)cc1`, the “Ratio CC50/EC50” value in series [1] is given as 2.3; in series [2], 7.1. For the same molecule, the cytotoxic concentration (CC50) at 72 h in series [3] turned out to be 45.5 µg/mL (≈ 125 µM); in series [5] it was 7 µg/mL (≈ 19.2 µM). Further, the half-maximal effective concentration (EC50) came out at 0.98 µg/mL (≈ 2.68 µM) in series [4] and 20.2 µg/mL (≈ 55.3 µM) in the series on Hepatitis C virus.
For `Fc1ccc(-c2nc3ccc(Sc4ccccc4)cn3c2-c2cccc(-c3ccccc3)c2)cc1`, the “Ratio CC50/EC50” value in series [1] was more than 1; in series [2], more than 50; in series [12], 19; in series [16] it was 37. Moreover, the Ratio EC50 in series [6] is 2; in [7], 1.5; in series [9], 2; in series [15], 0.9; in [17], 2.2. For the same molecule, the EC50 in [8] came out at 8.8 µg/mL (≈ 18.6 µM); in [10], 8 µg/mL (≈ 16.9 µM); in [4] it was 2 µg/mL (≈ 4.23 µM); in series [11] it was 6 µg/mL (≈ 12.7 µM); in series [13] it was 3.9 µg/mL (≈ 8.25 µM); in [14] it was 2.7 µg/mL (≈ 5.71 µM). For the same molecule, the EC50 in the series on Hepatitis C virus is more than 106 µg/mL. Further, the CC50 at 72 h in series [3] is more than 106 µg/mL; in series [5], more than 100 µg/mL. For the same molecule, the inhibition result in the series with MDBK was “Dose-dependent effect”.
`Fc1ccc(-c2nc3ccc(-c4ccsc4)cn3c2-c2cccc(-c3ccccc3)c2)cc1`: the results for the “Ratio CC50/EC50” value in series [1] and in series [2] were more than 1 and more than 45, respectively. Moreover, the CC50 at 72 h in series [3] was more than 112 µg/mL; in series [5], more than 33 µg/mL. Besides, the EC50 in [4] is 0.74 µg/mL (≈ 1.66 µM); in the series with Hepatitis C virus, more than 112 µg/mL.
Consider `Fc1ccc(-c2nc3ccc(-c4ccccc4)cn3c2-c2cccc(-c3ccccc3)c2)cc1`, for which the “Ratio CC50/EC50” value in series [1] was 1.09; in [2] it was more than 4. Further, the values for the CC50 at 72 h in [3] and in series [5] were 56.8 µg/mL (≈ 129 µM) and more than 50 µg/mL, respectively. The figures for the EC50 (in series [4]; in the series with Hepatitis C virus) were 12 µg/mL (≈ 27.2 µM) and 52.2 µg/mL (≈ 118 µM), respectively.
In the case of `CC(C)(C)c1nc2ccc(-c3ccsc3)nn2c1-c1cccc(-c2ccc(O)cc2)c1`, the entries for the “Ratio CC50/EC50” value in series [1] and in series [2] were 3 and more than 7.1, respectively. Also, the CC50 at 72 h in [3] is 15 µg/mL (≈ 35.2 µM); in [5], more than 100 µg/mL. The EC50 in series [4] was 14.2 µg/mL (≈ 33.4 µM); in the series with Hepatitis C virus it was 5 µg/mL (≈ 11.7 µM).
